From ChEMBL document CHEMBL1240366, “Blockade of X4-tropic HIV-1 cellular entry by GSK812397, a potent noncompetitive CXCR4 receptor antagonist” (Antimicrob Agents Chemother, 2010)
Activity calls are given as the source filed them. No cut-off for these calls is given here.

Experiments:
[1] = molecular target: C-X-C chemokine receptor type 4 (Homo sapiens) (UniProt P61073); assay: Antagonist activity at human CXCR4 expressed in HEK293 cells assessed as inhibition of SDF1-induced increase in intracellular calcium level treated 15 mins before agonist challenge measured after 1 hr by FLIPR assay relative to control; format: functional, cell-based
Sequence of C-X-C chemokine receptor type 4 (Homo sapiens) (P61073 whole entry): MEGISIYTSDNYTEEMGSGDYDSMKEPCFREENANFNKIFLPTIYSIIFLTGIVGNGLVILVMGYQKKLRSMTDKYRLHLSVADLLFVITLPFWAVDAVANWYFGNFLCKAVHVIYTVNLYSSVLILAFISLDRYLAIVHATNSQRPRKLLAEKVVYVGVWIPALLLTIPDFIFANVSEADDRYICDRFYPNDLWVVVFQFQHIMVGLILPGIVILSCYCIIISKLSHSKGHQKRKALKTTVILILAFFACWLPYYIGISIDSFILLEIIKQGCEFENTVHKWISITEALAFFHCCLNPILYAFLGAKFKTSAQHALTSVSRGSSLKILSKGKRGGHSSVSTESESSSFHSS
In short: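 HEK-293 cells transiently transduced by BacMam with CXCR4 (MOI 50) and chimeric Gqi5 (MOI 12.5), plated 40,000 per well, left 24 h at 37°C for expression. Cells then loaded with calcium dye in DMEM/F-12 containing 2.5 mM probenecid and 0.1% BSA for 1 h at 37°C. Intracellular calcium read by FLIPR. For antagonism, compound was added 15 min before SDF-1, used at an EC80 concentration.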

[2] = molecular target: C-X-C chemokine receptor type 4 (Homo sapiens) (UniProt P61073); assay: Noncompetitive antagonist activity at human CXCR4 expressed in HEK293 cells assessed as inhibition of SDF1-induced increase in intracellular calcium level treated 15 mins before agonist challenge measured after 1 hr by FLIPR assay; format: functional, cell-based
[3] = molecular target: C-X-C chemokine receptor type 4 (Homo sapiens) (UniProt P61073); assay: Inhibition of CXCR4-mediated chemotaxis in SDF1-stimulated human U937 cells treated 15 mins before SDF1 challenge measured after 2 hrs by luminescence assay; format: cell-based; conditions: U-937
In short: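 U937 cells (endogenous CXCR4) in RPMI with 2% FCS and 10 mM HEPES, 5 × 10^6 cells/ml, preincubated 15 min with compound, then placed above a 5.0 μm filter. The lower chamber held the same compound concentration plus SDF-1. Migration ran 2 h. Migrated cells were quantified by ATP luminescence. Viability was checked under identical conditions. For mode of action, SDF-1 concentration-response curves were run at increasing compound concentrations.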

[4] = molecular target: Cytochrome P450 2C19 (Homo sapiens, UniProt P33261); assay: Inhibition of CYP2C19 up to 30 uM; format: ADME
Sequence of Cytochrome P450 2C19 (P33261 whole entry): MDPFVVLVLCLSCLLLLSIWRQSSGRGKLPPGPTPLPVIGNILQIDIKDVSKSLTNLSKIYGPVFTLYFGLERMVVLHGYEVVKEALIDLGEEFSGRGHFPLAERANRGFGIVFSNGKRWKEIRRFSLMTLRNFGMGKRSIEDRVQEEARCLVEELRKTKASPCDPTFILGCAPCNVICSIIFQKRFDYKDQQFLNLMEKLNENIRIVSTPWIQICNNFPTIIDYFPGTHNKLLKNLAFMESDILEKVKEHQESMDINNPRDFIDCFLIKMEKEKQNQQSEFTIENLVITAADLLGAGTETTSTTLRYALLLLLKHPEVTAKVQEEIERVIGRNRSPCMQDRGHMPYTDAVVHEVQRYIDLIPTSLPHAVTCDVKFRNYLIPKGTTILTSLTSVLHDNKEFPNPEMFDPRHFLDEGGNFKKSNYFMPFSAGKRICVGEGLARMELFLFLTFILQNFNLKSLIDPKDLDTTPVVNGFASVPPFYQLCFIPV

[5] = Clearance in monkey at 1 mg/kg, iv administered as single dose after 24 hrs by liquid chromatography-mass spectroscopy; format: ADME, organism-based, Macaca mulatta; parameters: dose 1 mg/kg, route intravenous; conditions: rhesus monkey, in vivo
In short: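 Single intravenous dose of 1 mg/kg. Plasma was sampled at serial times over 24 h and measured by LC-MS/MS. Clearance was derived by pharmacokinetic analysis.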

[6] = Half life in dog at 3 mg/kg, po administered as single dose by liquid chromatography-mass spectroscopy; format: ADME, organism-based, Canis lupus familiaris; parameters: dose 3 mg/kg, route oral; conditions: in vivo
In short: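 Single oral dose of 3 mg/kg. Plasma was sampled at serial times over 24 h and measured by LC-MS/MS. Half-life was derived by pharmacokinetic analysis.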

[7] = Oral bioavailability in mouse at 3 mg/kg administered as single dose after 24 hrs by liquid chromatography-mass spectroscopy; format: ADME, organism-based; conditions: in vivo
[8] = Oral bioavailability in dog at 3 mg/kg administered as single dose after 24 hrs by liquid chromatography-mass spectroscopy; format: ADME, organism-based, Canis lupus familiaris; conditions: in vivo
[9] = system: Human immunodeficiency virus 1; assay: Antiviral activity against HIV1 isolate 05-121786 assessed as inhibition of viral replication after 7 days by scintillation counting; format: functional, organism-based; conditions: Human immunodeficiency virus 1, isolate 05-121786, 168 h
[10] = system: Human immunodeficiency virus 1; assay: Antiviral activity against HIV1 isolate 05-121790 assessed as inhibition of viral replication after 7 days by scintillation counting; format: functional, organism-based; conditions: Human immunodeficiency virus 1, isolate 05-121790, 168 h
[11] = system: Human immunodeficiency virus 1; assay: Antiviral activity against HIV1 isolate 05-121776 assessed as inhibition of viral replication after 7 days by scintillation counting; format: functional, organism-based; conditions: Human immunodeficiency virus 1, isolate 05-121776, 168 h
[12] = system: Human immunodeficiency virus 1; assay: Antiviral activity against HIV1 isolate 05-121783 assessed as inhibition of viral replication after 7 days by scintillation counting; format: functional, organism-based; conditions: Human immunodeficiency virus 1, isolate 05-121783, 168 h
[13] = system: Human immunodeficiency virus 1; assay: Antiviral activity against HIV1 isolate 05-121788 assessed as inhibition of viral replication after 7 days by scintillation counting; format: functional, organism-based; conditions: Human immunodeficiency virus 1, isolate 05-121788, 168 h
[14] = system: Human immunodeficiency virus 1; assay: Antiviral activity against HIV1 isolate 05-121796 assessed as inhibition of viral replication after 7 days by scintillation counting; format: functional, organism-based; conditions: Human immunodeficiency virus 1, isolate 05-121796, 168 h
[15] = system: Human immunodeficiency virus 1; assay: Antiviral activity against HIV1 isolate 05-121798 assessed as inhibition of viral replication after 7 days by scintillation counting; format: functional, organism-based; conditions: Human immunodeficiency virus 1, isolate 05-121798, 168 h
[16] = system: Human immunodeficiency virus 1; assay: Antiviral activity against HIV1 isolate 05-121800 assessed as inhibition of viral replication after 7 days by scintillation counting; format: functional, organism-based; conditions: Human immunodeficiency virus 1, isolate 05-121800, 168 h

inhibition [1]: 110% | Activity [2]: Active | inhibition [3]: Dose-dependent effect | inhibition (INH) [4]: Not Active | clearance [5]: 5.8 mL/min/kg | half-life [6]: > 12 h | bioavailability [7]: 10% | bioavailability [8]: 21% | IC50 [9]: 1 nM | IC50 [10]: 1 nM | IC50 [11]: 1 nM | IC50 [12]: 1 nM | IC50 [13]: 1 nM | IC50 [14]: 1 nM | IC50 [15]: 1 nM | IC50 [16]: 1 nM
SMILES: CN1CCN(c2cccc3nc(CN(C)[C@H]4CCCc5cccnc54)c(CO)n23)CC1
